Calls of active or inactive are those of the source. The calls are words filed in the database; no cut-off is given here.
Columns and labels:
[1] = Binding affinity to Schistosoma mansoni BRD3 BD 2 assessed as dissociation constant by ITC analysis
Schistosoma mansoni [2] = assay: Antiparasitic activity against Schistosoma mansoni adult worms assessed as lethality at 20 uM incubated for 72 hrs; format: functional, organism-based
Schistosoma mansoni [3] = assay: Binding affinity to Schistosoma mansoni BRD3 BD 2 by ITC analysis
Schistosoma mansoni [4] = assay: Antiparasitic activity against Schistosoma mansoni assessed as effect on schistosomula phenotype at 10 to 20 uM incubated for 72 hrs by high content imaging analysis; format: functional, organism-based; conditions: dose 10-20 µM
How it was run: (§1)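 Schistosomula from mechanically transformed cercariae, 120/well, dosed from 10 mM DMSO stock at 20 and 10 μM final in duplicate (0.625% DMSO), ≥4 independent screens (Z′ >0.35). Auranofin 10 μM positive and DMSO negative controls. Phenotype and motility read by high content imaging after 72 h.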

Schistosoma mansoni [5] = assay: Antiparasitic activity against Schistosoma mansoni assessed as effect on schistosomula motility at 10 to 20 uM incubated for 72 hrs by high content imaging analysis; format: functional, organism-based; conditions: dose 10-20 µM; how it was run: as §1
Schistosoma mansoni [6] = assay: Antiparasitic activity against Schistosoma mansoni assessed as effect on schistosomula phenotype incubated for 72 hrs by high content imaging analysis; format: functional, organism-based; how it was run: as §1
Schistosoma mansoni [7] = assay: Antiparasitic activity against Schistosoma mansoni assessed as effect on schistosomula motility incubated for 72 hrs by high content imaging analysis; format: functional, organism-based; how it was run: as §1
Schistosoma mansoni [8] = assay: Binding affinity to Schistosoma mansoni BRD3 BD 1 and 2 assessed as thermal stability at 50 uM by DSF analysis
How it was run: (§2)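 Differential scanning fluorimetry on recombinant SmBRD3(1,2) tandem construct or SmBRD3(2) single domain, compounds at 50 μM; ΔTm as mean of n = 3 with SD.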

Schistosoma mansoni [9] = assay: Binding affinity to Schistosoma mansoni BRD3 BD 2 assessed as thermal stability at 50 uM by DSF analysis; how it was run: as §2
Schistosoma mansoni [10] = assay: Binding affinity to Schistosoma mansoni BRD3 BD 1 assessed as thermal stability at 50 uM by DSF analysis
Schistosoma mansoni [11] = assay: Antiparasitic activity against Schistosoma mansoni adult worms assessed as reduction in worm pairing at 20 uM incubated for 72 hrs by imaging analysis; format: functional, organism-based
How it was run: (§3)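 Adult worm pairs perfused from TO mice infected percutaneously 7 weeks earlier with 180 cercariae; 1 pair/well in duplicate, dosed at 20 μM in 0.2% DMSO for 72 h. Motility scored by digital image processing (WormassayGP2); in vitro laid eggs counted and pairing noted. DMSO negative and praziquantel positive controls; n = 2 independent screens, 2 technical replicates each.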

Schistosoma mansoni [12] = assay: Antiparasitic activity against Schistosoma mansoni adult worms assessed as reduction in oviposition at 20 uM incubated for 72 hrs by imaging analysis; format: functional, organism-based; how it was run: as §3
Schistosoma mansoni [13] = assay: Antiparasitic activity against Schistosoma mansoni adult worms assessed as effect on worm motility at 20 uM incubated for 72 hrs by imaging analysis; format: functional, organism-based; how it was run: as §3
Schistosoma mansoni [14] = assay: Antiparasitic activity against Schistosoma mansoni assessed as inhibition of miracidia to sporocyst transformation incubated for 48 hrs by enumeration method; format: functional, organism-based; conditions: dose 0.5-25 µM
How it was run: (§4)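 Miracidia hatched from eggs, washed in Chernin's balanced salt solution, 15–25 per well. Exposed to 0.5, 2.0, 5.0, 10 and 25 μM final in 1% DMSO, 48 h at 26 °C in the dark. Dead, partially and fully transformed parasites counted as % of population. Three independent experiments, two technical replicates each; CBSS/1% DMSO negative control.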

Schistosoma mansoni [15] = assay: Antiparasitic activity against Schistosoma mansoni assessed as inhibition of miracidia to sporocyst transformation at 0.5 to 25 uM incubated for 48 hrs by enumeration method; format: functional, organism-based; conditions: dose 0.5-25 µM; how it was run: as §4
[16] = Binding affinity to Schistosoma mansoni BRD3 BD 1 and 2 assessed as dissociation constant by ITC analysis
[17] = (§5) Prodrug conversion in Schistosoma mansoni adult worms assessed as ester hydrolysis in media at 20 uM incubated for 24 hrs followed by compound washout thrice and subsequent addition of fresh medium without compound by LC-MS analysis; format: ADME
[18] = Drug uptake in Schistosoma mansoni adult worms at 20 uM incubated for 24 hrs followed by compound washout thrice and subsequent addition of fresh medium without compound by LC-MS analysis; format: ADME
How it was run: (§6)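 Adult worms exposed to 20 μM compound for 24 h, medium exchanged three times, worms then lysed; parent and acid levels in lysate quantified by LCMS.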

[19] = as §5, with “4-{(2S,4R)-1-acetyl-2-methyl-4-[(quinolin-6-yl)amino]-1,2,3,4-tetrahydroquinolin-6-yl}benzoic acid metabolite formation” for “ester hydrolysis in media”; format: ADME; how it was run: as §6
[20] = Prodrug conversion in Schistosoma mansoni adult worms assessed as 3-(3,5-dimethylisoxazol-4-yl)-5-(hydroxy(phenyl)methyl)phenol metabolite formation at 20 uM incubated for 24 hrs followed by compound washout thrice and subsequent addition of fresh medium without compound by LC-MS analysis; format: ADME

With `CC(=O)N1c2ccc(-c3ccc(C(=O)O)cc3)cc2[C@H](Nc2ccc3ccsc3c2)C[C@@H]1C` the pKd [1] was 6.2 and the Activity (Schistosoma mansoni [2]) was “inactive”.
In the case of `CC(=O)N1c2ccc(-c3ccc(C(=O)O)cc3)cc2[C@@H](Nc2ccc3ccsc3c2)C[C@H]1C`, the Activity (Schistosoma mansoni [3]) is reported as “inactive”, the Activity (Schistosoma mansoni [4]) is reported as “inactive” and the Activity (Schistosoma mansoni [5]) is reported as “inactive”. For the same compound, the Activity (Schistosoma mansoni [2]) was “inactive”.
For `CC(=O)N1c2ccc(-c3ccc(C(=O)O)cc3)cc2[C@H](Nc2ccc3ncsc3c2)C[C@@H]1C`, the pKd [1] was 5.9, the EC50 (Schistosoma mansoni [6]) was 2140 nM and the EC50 (Schistosoma mansoni [7]) was 2850 nM. The Activity (Schistosoma mansoni [2]) was “inactive”.
In the case of `Cc1noc(C)c1-c1cc(O)cc(C(O)c2ccccc2)c1` (centres undefined), the Activity (Schistosoma mansoni [8]) is reported as “Active”, the Activity (Schistosoma mansoni [9]) is reported as “inactive” and the Activity (Schistosoma mansoni [10]) is reported as “Active”. The Activity (Schistosoma mansoni [3]) was “inactive” and the Activity (Schistosoma mansoni [2]) was “inactive”.
For `CCOC(=O)c1ccc(-c2ccc3c(c2)[C@H](Nc2ccc4ccsc4c2)C[C@H](C)N3C(C)=O)cc1`, the Activity (Schistosoma mansoni [11]) was “Active”, the Activity (Schistosoma mansoni [12]) was “Active” and the Activity (Schistosoma mansoni [13]) was “Active”. For the same compound, the Activity (Schistosoma mansoni [2]) was “inactive” and the inhibition (Schistosoma mansoni [14]) was “Dose-Dependent Effect”.
In the case of `Cc1noc(C)c1-c1cc(O)cc(C(O)c2ccc(F)cc2)c1` (centres undefined), the Activity (Schistosoma mansoni [3]) is reported as “inactive”, the Activity (Schistosoma mansoni [2]) is reported as “inactive” and the inhibition (Schistosoma mansoni [15]) is reported as “inactive”.
With `CCOC(=O)c1ccc(-c2ccc3c(c2)[C@H](Nc2ccc4sccc4c2)C[C@H](C)N3C(C)=O)cc1` the Activity (Schistosoma mansoni [2]) was “inactive”.
In the case of `CCOC(=O)c1ccc(-c2ccc3c(c2)[C@@H](Nc2ccc4ccsc4c2)C[C@@H](C)N3C(C)=O)cc1`, the Activity (Schistosoma mansoni [11]) is reported as “inactive”, the Activity (Schistosoma mansoni [4]) is reported as “inactive” and the Activity (Schistosoma mansoni [5]) is reported as “inactive”. For the same compound, the Activity (Schistosoma mansoni [2]) was “inactive” and the inhibition (Schistosoma mansoni [15]) was “Active”.
For `Cc1sc2c(c1C)C(c1ccc(Cl)cc1)=N[C@@H](CC(=O)OC(C)(C)C)c1nnc(C)n1-2`, the Activity (Schistosoma mansoni [8]) was “Active”, the Activity (Schistosoma mansoni [9]) was “inactive” and the Activity (Schistosoma mansoni [10]) was “Active”. The Kd [16] was 445 nM, the pKd [16] was 6.4 and the Activity (Schistosoma mansoni [3]) was “inactive”. For the same compound, the Activity (Schistosoma mansoni [2]) was “inactive” and the inhibition (Schistosoma mansoni [15]) was “Active”.
In the case of `O=C(C1CCCCC1)N1CC(=O)N2CCc3ccccc3C2C1` (centres undefined), the Activity (Schistosoma mansoni [2]) is reported as “inactive”.
In the case of `COc1cc2c3c(cnc2cc1-c1c(C)noc1C)NC(=O)C3[C@H](C)c1ccccn1` (some centres undefined), the pKd [1] is reported as 5.2.
`CC(=O)N1c2ccc(-c3ccc(C(=O)O)cc3)cc2[C@H](Nc2ccc3ccoc3c2)C[C@@H]1C` gave a pKd [1] of 5.9, an EC50 (Schistosoma mansoni [6]) of 2430 nM and an EC50 (Schistosoma mansoni [7]) of 3920 nM. For the same compound, the Activity (Schistosoma mansoni [2]) was “inactive”.
With `Cc1noc(C)c1-c1cc(O)cc(C(O)c2cccnc2)c1` (centres undefined) the Activity (Schistosoma mansoni [3]) was “inactive” and the Activity (Schistosoma mansoni [2]) was “inactive”.
For `CCOC(=O)c1ccc(-c2ccc3c(c2)[C@H](Nc2ccc4[nH]ccc4c2)C[C@H](C)N3C(C)=O)cc1`, the Kd [1] was 651 nM and the Activity (Schistosoma mansoni [2]) was “inactive”.
In the case of `CCOC(=O)c1ccc(-c2ccc3c(c2)[C@H](Nc2ccc4ncccc4c2)C[C@H](C)N3C(C)=O)cc1`, the Kd [1] is reported as 364 nM, the Activity (Schistosoma mansoni [2]) is reported as “inactive” and the inhibition (Schistosoma mansoni [14]) is reported as “Dose-Dependent Effect”. The Drug metabolism [17] was “Metabolite_Detected”, the Drug uptake [18] was “Active” and the Drug metabolism [19] was “Metabolite_Detected”.
Compound `CC(=O)N1c2ccc(-c3ccc(C(=O)O)cc3)cc2[C@H](Nc2ccc3ncccc3c2)C[C@@H]1C` has a pKd [1] of 6.4, an EC50 (Schistosoma mansoni [6]) of 1110 nM and an EC50 (Schistosoma mansoni [7]) of 3300 nM. The Activity (Schistosoma mansoni [2]) was “inactive”.
In the case of `CC(=O)N1c2ccc(-c3ccc(C(=O)O)cc3)cc2[C@H](Nc2ccc(Cl)cc2)C[C@@H]1C`, the Activity (Schistosoma mansoni [8]) is reported as “Active”, the Activity (Schistosoma mansoni [9]) is reported as “Active” and the pKd [1] is reported as 5.7. For the same compound, the Activity (Schistosoma mansoni [2]) was “inactive”.
For `CC(=O)N1c2ccc(-c3ccc(C(=O)O)cc3)cc2[C@H](Nc2ccc3sccc3c2)C[C@@H]1C`, the pKd [1] was 6.3 and the Activity (Schistosoma mansoni [2]) was “inactive”.
For `CC[C@@H]1C(=O)N(C)c2cnc(Nc3ccc(C(=O)NC4CCN(C)CC4)cc3OC)nc2N1C1CCCC1`, the Activity (Schistosoma mansoni [8]) was “Active” and the Activity (Schistosoma mansoni [9]) was “Active”.
With `CCOC(=O)c1ccc(-c2ccc3c(c2)[C@H](Nc2ccc4ncsc4c2)C[C@H](C)N3C(C)=O)cc1` the Kd [1] was 1180 nM and the Activity (Schistosoma mansoni [2]) was “inactive”.
Compound `CC(=O)N1c2ccc(-c3ccc(C(=O)O)cc3)cc2[C@H](Nc2ccc3[nH]ccc3c2)C[C@@H]1C` has a pKd [1] of 6.2, an EC50 (Schistosoma mansoni [6]) of 2970 nM and an EC50 (Schistosoma mansoni [7]) of 1810 nM. The Activity (Schistosoma mansoni [2]) was “inactive”.
In the case of `CC(=O)Oc1cc(-c2c(C)noc2C)cc(C(O)c2ccccc2)c1` (centres undefined), the Activity (Schistosoma mansoni [3]) is reported as “inactive”, the Activity (Schistosoma mansoni [4]) is reported as “Active” and the Activity (Schistosoma mansoni [5]) is reported as “Active”. For the same compound, the Activity (Schistosoma mansoni [2]) was “inactive”, the inhibition (Schistosoma mansoni [15]) was “inactive” and the Drug metabolism [20] was “Metabolite_Detected”.
In the case of `CCOC(=O)c1ccc(-c2ccc3c(c2)[C@H](Nc2ccc4ccoc4c2)C[C@H](C)N3C(C)=O)cc1`, the Kd [1] is reported as 1180 nM and the Activity (Schistosoma mansoni [2]) is reported as “inactive”.

From ChEMBL document CHEMBL5344427, “Small Molecule Ligands of the BET-like Bromodomain, SmBRD3, Affect Schistosoma mansoni Survival, Oviposition, and Development” (J Med Chem, 2023)
